ChEMBL document CHEMBL1124112, “Indoline analogues of idazoxan: potent alpha 2-antagonists and alpha 1-agonists” (J Med Chem, 1988)

Assays:
Rattus norvegicus [1] = test: In vivo antagonist dose producing two fold shift of UK-14,304 in pithed rats. (prejunctional)
[2] = tested on: Adrenergic receptor alpha-1 (Rattus norvegicus); test: […] towards alpha-1 adrenergic receptor determined as the dose required to produce a two fold shift of the cirazoline on diastolic blood pressure (in vitro); details: Artery
[3] = tested on: Adrenergic receptor alpha-2 (Rattus norvegicus); test: Agonism at alpha-2 adrenergic receptor, determined as dose required to produce a two fold shift of the cumulative dose-response curve to UK-14304 on the twitch response in rat vas deferens.
Rattus norvegicus [4] = test: In vivo antagonist dose producing two fold shift of cirazoline in pithed rats. (postjunctional); assay type: functional
Method in brief: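 Pithed rats, separate groups (n = 4-6). Cirazoline cumulative dose-response on diastolic blood pressure (postjunctional α1) was recorded with and without antagonist given iv. The antagonist dose (μg/kg, iv) giving a twofold rightward shift of the cirazoline curve was reported as DR2.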

[5] = molecular target: T1, Adrenergic receptor alpha-2 (Rattus norvegicus, UniProt P22086+P19328+P22909); test: Inhibition of saturable binding of [3H]idazoxan to alpha2-site in rat cerebral cortical membranes.; assay type: cell membranes, Membrane
T1 sequence (P22086 whole entry): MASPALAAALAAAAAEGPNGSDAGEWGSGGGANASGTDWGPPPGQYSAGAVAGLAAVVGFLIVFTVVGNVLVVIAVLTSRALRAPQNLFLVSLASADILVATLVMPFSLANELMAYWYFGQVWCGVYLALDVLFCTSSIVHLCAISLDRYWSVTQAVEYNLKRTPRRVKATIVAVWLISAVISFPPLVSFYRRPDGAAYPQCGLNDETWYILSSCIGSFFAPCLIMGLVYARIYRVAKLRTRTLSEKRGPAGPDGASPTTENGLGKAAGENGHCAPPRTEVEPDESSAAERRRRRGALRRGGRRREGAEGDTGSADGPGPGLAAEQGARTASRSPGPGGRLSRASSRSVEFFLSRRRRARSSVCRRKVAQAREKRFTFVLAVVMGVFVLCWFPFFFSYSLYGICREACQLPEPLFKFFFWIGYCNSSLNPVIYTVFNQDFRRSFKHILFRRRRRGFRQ
T1 sequence (P19328 whole entry): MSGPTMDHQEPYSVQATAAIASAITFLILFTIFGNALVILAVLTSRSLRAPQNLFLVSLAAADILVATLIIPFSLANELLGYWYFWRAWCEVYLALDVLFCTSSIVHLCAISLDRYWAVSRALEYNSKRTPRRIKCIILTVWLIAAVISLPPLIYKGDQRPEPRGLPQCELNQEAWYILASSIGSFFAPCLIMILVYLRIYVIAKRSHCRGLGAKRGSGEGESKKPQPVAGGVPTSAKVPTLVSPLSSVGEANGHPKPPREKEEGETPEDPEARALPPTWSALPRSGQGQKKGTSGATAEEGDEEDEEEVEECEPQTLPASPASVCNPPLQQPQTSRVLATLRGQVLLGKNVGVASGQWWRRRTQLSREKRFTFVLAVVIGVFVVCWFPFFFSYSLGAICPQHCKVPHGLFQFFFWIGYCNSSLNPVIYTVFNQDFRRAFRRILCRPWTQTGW
T1 sequence (P22909 whole entry): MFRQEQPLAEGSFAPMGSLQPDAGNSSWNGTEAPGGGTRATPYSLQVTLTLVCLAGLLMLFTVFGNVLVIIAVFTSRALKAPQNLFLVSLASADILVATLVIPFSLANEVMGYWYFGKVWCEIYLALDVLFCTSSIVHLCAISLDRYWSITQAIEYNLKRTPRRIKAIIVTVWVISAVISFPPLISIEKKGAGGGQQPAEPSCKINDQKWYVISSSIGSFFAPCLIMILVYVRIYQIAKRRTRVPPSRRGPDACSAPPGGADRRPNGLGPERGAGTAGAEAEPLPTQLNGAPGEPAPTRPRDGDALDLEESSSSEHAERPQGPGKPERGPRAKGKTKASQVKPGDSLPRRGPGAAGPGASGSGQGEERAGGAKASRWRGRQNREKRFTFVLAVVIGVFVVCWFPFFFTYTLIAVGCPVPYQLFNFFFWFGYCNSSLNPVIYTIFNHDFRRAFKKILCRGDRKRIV

Compound `c1ccc(CN2c3ccccc3CC2C2=NCCN2)cc1` (stereo not given) has a DR2 (Rattus norvegicus [1]) of 0.0087 mg/kg, a Postjunctional antagonist potency [2] of 120 and a Prejunctional agonist potency [3] of 0.02. For the same compound, the DR2 (Rattus norvegicus [4]) was 0.0543 mg/kg and the Ki [5] was 1.87 nM.
